Reference: ChEMBL document CHEMBL1154373, “Laetirobin from the parasitic growth of Laetiporus sulphureus on Robinia pseudoacacia” (J Nat Prod, 2009)
pIC50: −log10 of the molar value. The source made the active and inactive calls. The rule behind the calls is not given here.

Legend:
[1] = Drug localization in lysosome of human HCT116 cells at 1 nM assessed as increase of fluorescence with acidity after 1 hr by spectrophotometric analysis; format: ADME, cell-based; settings: hct-116, 1 h, 0.001 µM
HeLa [2] = experiment: Inhibition of mitosis in human HeLa cells assessed as actin hyperfilamentation at 1 nM by FITC-phalloidin staining; format: functional, cell-based
Summary of the method: (§1)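 Cells treated with 1 nM compound before entry into mitosis, then fixed with formalin. Stained for microtubules with BODIPY-FL paclitaxel, actin with FITC-phalloidin, and DNA. Analysed by confocal microscopy for actin filamentation, microtubule structure and daughter-cell separation.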

[3] = Drug localization in nuclear envelope of mouse Neuro2A cells at 1 nM after 1 hr by fluorescence microscopy; format: ADME, cell-based; settings: 0.001 µM
[4] = Drug localization in nuclear envelope of human HCT116 cells at 1 nM after 1 hr by confocal microscopy; format: ADME, cell-based; settings: hct-116, 1 h, 0.001 µM
HeLa [5] = experiment: Inhibition of mitosis in human HeLa cells assessed as microtubule disassociation at 1 nM by BODIPY-FL paclitaxel staining; format: functional, cell-based; summary of the method: as §1
N2a [6] = experiment: Inhibition of mitosis in mouse Neuro2a cells assessed as chromatin compactness at 1 nM after 6 to 12 hrs by time-lapse microscopy; format: functional, cell-based
Summary of the method: (§2)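 Cells treated with 1 nM compound and followed by time-lapse microscopy imaging the compound's native fluorescence. Bleb formation and chromatin compaction scored at 6 h and 12 h after treatment.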

N2a [7] = experiment: Inhibition of mitosis in mouse Neuro2a cells assessed as actin hyperfilamentation at 1 nM by FITC-phalloidin staining; format: functional, cell-based; summary of the method: as §1
HeLa [8] = experiment: Cytostatic activity against human HeLa cells; format: functional, cell-based
HeLa [9] = experiment: Inhibition of mitosis in human HeLa cells assessed as membrane scarring between daughter cells at 1 nM by confocal microscopy; format: functional, cell-based; summary of the method: as §1
HCT-116 [10] = experiment: Inhibition of mitosis in human HCT116 cells assessed as membrane scarring between daughter cells at 1 nM by confocal microscopy; format: functional, cell-based; summary of the method: as §1
HCT-116 [11] = experiment: Inhibition of mitosis in human HCT116 cells assessed as microtubule disassociation at 1 nM by BODIPY-FL paclitaxel staining; format: functional, cell-based; summary of the method: as §1
N2a [12] = experiment: Inhibition of mitosis in mouse Neuro2a cells assessed as microtubule disassociation at 1 nM by BODIPY-FL paclitaxel staining; format: functional, cell-based; summary of the method: as §1
HeLa [13] = experiment: Inhibition of mitosis in human HeLa cells assessed as bleb formation at 1 nM after 6 to 12 hrs by time-lapse microscopy; format: functional, cell-based; summary of the method: as §2
[14] = Drug localization in large vesicles of human HCT116 cells at 1 nM after 1 hr by confocal microscopy; format: ADME, cell-based; settings: hct-116, 1 h, 0.001 µM
N2a [15] = experiment: Inhibition of mitosis in mouse Neuro2a cells assessed as bleb formation at 1 nM after 6 to 12 hrs by time-lapse microscopy; format: functional, cell-based; summary of the method: as §2
HCT-116 [16] = experiment: Cytostatic activity against human HCT116 cells; format: functional, cell-based
HCT-116 [17] = experiment: Inhibition of mitosis in human HCT116 cells assessed as chromatin compactness at 1 nM after 6 to 12 hrs by time-lapse microscopy; format: functional, cell-based; summary of the method: as §2
[18] = Drug localization in large vesicles of mouse Neuro2A cells at 1 nM after 1 hr by fluorescence microscopy; format: ADME, cell-based; settings: 0.001 µM
HCT-116 [19] = experiment: Inhibition of mitosis in human HCT116 cells assessed as hyperfilamentation of actin at 1 nM by FITC-phalloidin staining; format: functional, cell-based; summary of the method: as §1
HeLa [20] = experiment: Inhibition of mitosis in human HeLa cells assessed as chromatin compactness at 1 nM after 6 to 12 hrs by time-lapse microscopy; format: functional, cell-based; summary of the method: as §2
HCT-116 [21] = experiment: Inhibition of mitosis in human HCT116 cells assessed as bleb formation at 1 nM after 6 to 12 hrs by time-lapse microscopy; format: functional, cell-based; summary of the method: as §2
N2a [22] = experiment: Inhibition of mitosis in mouse Neuro2a cells assessed as membrane scarring between daughter cells at 1 nM by confocal microscopy; format: functional, cell-based; summary of the method: as §1
N2a [23] = experiment: Cytostatic activity against mouse Neuro2a cells; format: functional, cell-based

Which results are given for `CC(=O)c1cc2c(cc1O)OC1=C(c3cc4cc(C(C)=O)c(O)cc4o3)CCC(c3cc4cc(C(C)=O)c(O)cc4o3)(c3cc4cc(C(C)=O)c(O)cc4o3)C12` (racemic)?
Activity [1]: Active; Activity (HeLa [2]): Active; Activity [3]: Active; Activity [4]: Active; Activity (HeLa [5]): Active; Activity (N2a [6]): Active; Activity (N2a [7]): Active; pIC50 (HeLa [8]): 9.92; Activity (HeLa [9]): Active; Activity (HCT-116 [10]): Active; Activity (HCT-116 [11]): Active; Activity (N2a [12]): Active; Activity (HeLa [13]): Active; Activity [14]: Active; Activity (N2a [15]): Active; pIC50 (HCT-116 [16]): 9.27; Activity (HCT-116 [17]): Active; Activity [18]: Active; Activity (HCT-116 [19]): Active; Activity (HeLa [20]): Active; Activity (HCT-116 [21]): Active; Activity (N2a [22]): Active; pIC50 (N2a [23]): 10.04
